Experiment [1] has as its target T1, DNA topoisomerase 1 (Homo sapiens) (UniProt P11387).
T1 sequence (whole entry): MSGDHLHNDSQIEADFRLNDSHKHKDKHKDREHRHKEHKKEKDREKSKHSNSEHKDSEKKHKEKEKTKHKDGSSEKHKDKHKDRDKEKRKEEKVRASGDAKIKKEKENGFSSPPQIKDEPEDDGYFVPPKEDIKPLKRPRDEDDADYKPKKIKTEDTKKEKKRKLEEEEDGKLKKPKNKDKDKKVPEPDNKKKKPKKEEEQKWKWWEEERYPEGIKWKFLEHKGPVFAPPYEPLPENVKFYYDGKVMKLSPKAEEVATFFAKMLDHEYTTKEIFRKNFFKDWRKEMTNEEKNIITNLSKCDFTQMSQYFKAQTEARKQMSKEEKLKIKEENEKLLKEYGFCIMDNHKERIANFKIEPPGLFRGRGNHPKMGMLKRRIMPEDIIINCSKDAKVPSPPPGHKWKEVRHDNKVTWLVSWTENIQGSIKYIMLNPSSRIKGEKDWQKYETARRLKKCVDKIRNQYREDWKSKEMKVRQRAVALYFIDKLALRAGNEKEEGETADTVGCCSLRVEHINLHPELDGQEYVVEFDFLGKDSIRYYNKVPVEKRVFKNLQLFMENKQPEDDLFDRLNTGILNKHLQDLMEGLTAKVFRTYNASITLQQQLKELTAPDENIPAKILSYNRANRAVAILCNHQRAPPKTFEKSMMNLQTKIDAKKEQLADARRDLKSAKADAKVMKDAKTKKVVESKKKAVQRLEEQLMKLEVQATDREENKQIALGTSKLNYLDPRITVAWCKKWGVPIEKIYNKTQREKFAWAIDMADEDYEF
Briefly: Inhibition of human recombinant DNA topoisomerase 1-mediated relaxation of supercoiled pBR322 DNA at 100 uM after 30 mins by agarose gel electrophoresis. In a few lines: (§1)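 Recombinant human topo I (0.4 units) with 100 ng supercoiled pBR322, 30 min at 37 °C in 10 mM Tris–HCl pH 7.9, 150 mM NaCl, 0.1% BSA, 1 mM spermidine, 5% glycerol. Compounds from 20 mM DMSO stock. Products run on 1% agarose in TAE, 15 V for 7 h, ethidium-stained, bands quantified under UV.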

Another experiment deals with DU-145. Briefly: Cytotoxicity against human DU145 cells after 4 days by ELISA reader assay. Format: functional, cell-based. The conditions noted are these: DU-145, 96 h. In a few lines:
(§2)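 Cells grown per supplier, seeded at 2–4 × 10⁴ per well, left overnight in medium with 10% FBS at 37 °C under 5% CO₂, then exposed to compounds. WST (cell counting kit-8) reagent added for a further 4 h, absorbance read at 450 nm. IC50 from four-parameter logistic fit; mean ± S.D. of three experiments, each in triplicate.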

For a further experiment, the system named is HCT-15. The experiment is described as follows: Cytotoxicity against human HCT15 cells after 4 days by ELISA reader assay. Format: functional, cell-based. The conditions noted are these: HCT-15, 96 h. In a few lines: as §2
Another experiment deals with K562. The experiment is described as follows: Cytotoxicity against human K562 cells after 4 days by ELISA reader assay. Format: functional, cell-based. Conditions: K562, 96 h. In a few lines:
as §2

Another experiment has as its system HeLa. Briefly: Cytotoxicity against human HeLa cells after 4 days by ELISA reader assay. Format: functional, cell-based. Conditions: 96 h. In a few lines: as §2
The next experiment relates to MCF7. The experiment is described as follows: Cytotoxicity against human MCF7 cells after 4 days by ELISA reader assay. Format: functional, cell-based. The conditions noted are these: MCF7, 96 h. In outline: as §2
Experiment [2] concerns the target T1, DNA topoisomerase 1 (Homo sapiens). The experiment is described as follows: Inhibition of human recombinant DNA topoisomerase 1-mediated relaxation of supercoiled pBR322 DNA at 20 uM after 30 mins by agarose gel electrophoresis. In outline:
as §1

For experiment [3], the target named is DNA topoisomerase 2-alpha (Homo sapiens) (UniProt P11388). Briefly: Inhibition of human DNA topoisomerase 2alpha-mediated relaxation of supercoiled pBR322 DNA at 100 uM after 30 mins by agarose gel electrophoresis. In outline: (§3)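 Human topo IIα (1 unit) with 200 ng supercoiled pBR322, 30 min at 30 °C in 10 mM Tris–HCl pH 7.9, 50 mM NaCl, 50 mM KCl, 5 mM MgCl2, 1 mM EDTA, 1 mM ATP plus BSA. Products run on 1% agarose in TAE at 25 V for 4 h, ethidium-stained, supercoiled DNA quantified under UV.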

Experiment [4] has the same target. The experiment is described as follows: Inhibition of human DNA topoisomerase 2alpha-mediated relaxation of supercoiled pBR322 DNA at 20 uM after 30 mins by agarose gel electrophoresis. In outline:
as §3

Active and inactive are the calls of the source. The rule behind the calls is not given here.

As a reminder, the inhibition is how much of the control response was suppressed. By IC50 is commonly meant the concentration at which inhibition is half-maximal. A low value points to greater potency.

Sequence of DNA topoisomerase 2-alpha (Homo sapiens) (P11388 whole entry): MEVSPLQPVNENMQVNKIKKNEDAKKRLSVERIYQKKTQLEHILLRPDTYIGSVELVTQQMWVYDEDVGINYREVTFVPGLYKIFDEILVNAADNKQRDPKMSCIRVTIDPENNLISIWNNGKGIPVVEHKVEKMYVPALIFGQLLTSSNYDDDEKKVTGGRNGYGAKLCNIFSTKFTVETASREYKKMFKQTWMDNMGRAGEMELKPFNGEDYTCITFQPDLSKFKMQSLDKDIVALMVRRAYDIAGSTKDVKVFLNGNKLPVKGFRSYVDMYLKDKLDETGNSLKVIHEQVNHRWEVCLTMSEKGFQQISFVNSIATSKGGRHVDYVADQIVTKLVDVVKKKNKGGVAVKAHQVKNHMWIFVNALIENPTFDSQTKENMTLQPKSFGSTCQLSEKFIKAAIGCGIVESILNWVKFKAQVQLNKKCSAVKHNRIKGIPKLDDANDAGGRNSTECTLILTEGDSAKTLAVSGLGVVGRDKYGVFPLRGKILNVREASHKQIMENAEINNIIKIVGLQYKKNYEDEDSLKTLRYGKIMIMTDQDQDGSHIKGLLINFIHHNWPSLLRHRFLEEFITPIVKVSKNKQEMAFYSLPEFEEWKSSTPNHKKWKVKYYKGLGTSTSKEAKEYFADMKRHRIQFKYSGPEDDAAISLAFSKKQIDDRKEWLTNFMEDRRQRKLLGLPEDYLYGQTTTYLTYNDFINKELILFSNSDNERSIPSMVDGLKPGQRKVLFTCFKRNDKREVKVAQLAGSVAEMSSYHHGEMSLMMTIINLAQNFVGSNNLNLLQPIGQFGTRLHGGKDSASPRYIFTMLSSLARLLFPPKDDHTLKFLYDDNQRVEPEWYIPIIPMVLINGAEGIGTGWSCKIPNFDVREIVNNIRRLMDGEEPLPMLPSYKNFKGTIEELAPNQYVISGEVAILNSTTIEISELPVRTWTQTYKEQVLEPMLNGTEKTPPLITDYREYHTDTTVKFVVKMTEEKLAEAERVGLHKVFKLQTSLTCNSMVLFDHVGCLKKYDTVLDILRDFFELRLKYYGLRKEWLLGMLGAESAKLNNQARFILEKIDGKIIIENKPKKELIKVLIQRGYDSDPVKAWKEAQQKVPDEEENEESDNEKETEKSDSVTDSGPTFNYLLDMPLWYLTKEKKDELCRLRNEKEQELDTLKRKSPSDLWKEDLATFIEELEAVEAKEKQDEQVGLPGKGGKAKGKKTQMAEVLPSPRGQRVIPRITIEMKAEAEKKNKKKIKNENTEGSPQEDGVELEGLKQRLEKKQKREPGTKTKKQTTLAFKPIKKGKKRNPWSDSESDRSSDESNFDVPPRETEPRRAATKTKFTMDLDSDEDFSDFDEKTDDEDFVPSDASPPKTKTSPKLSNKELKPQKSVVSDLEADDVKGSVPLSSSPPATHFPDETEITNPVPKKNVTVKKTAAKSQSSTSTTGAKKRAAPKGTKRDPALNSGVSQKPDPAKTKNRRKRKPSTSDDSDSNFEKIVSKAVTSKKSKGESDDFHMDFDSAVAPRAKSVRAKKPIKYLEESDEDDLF

For `Cc1ccsc1-c1cc(-c2ccc(Cl)o2)cc(-c2cccnc2)n1`, the inhibition was found to be 21.4% in experiment [1], 57.2% in experiment [3] and 25.5% in [4]. In addition, the half-inhibitory concentration (IC50) with DU-145 is 30.8 µM; in the experiment on HCT-15 it was above 50 µM; in the experiment with K562, 12.3 µM; in the experiment with HeLa it was above 50 µM; with MCF7, 5.81 µM. Moreover, the inhibition entry in experiment [2] was “inactive”.
With `Clc1ccc(-c2cc(-c3ccoc3)cc(-c3ccc(Cl)s3)n2)cc1`, the inhibition in experiment [1] stood at 2.3%; in [3], 62.7%; in experiment [4], 56.9%. Moreover, the half-inhibitory concentration (IC50) was determined as 29.5 µM in the experiment with DU-145; 0.64 µM in the experiment on HCT-15; 19.6 µM in the experiment with K562; 16.5 µM in the experiment on HeLa; 2.6 µM with MCF7. For the same compound, the inhibition entry in [2] was “inactive”.
For the compound `Cc1ccc(-c2cc(-c3ccoc3)cc(-c3ccc(Cl)s3)n2)cc1`, the results for the inhibition in [1], in experiment [3] and in [4] were 0%, 50.3% and 53.6%, respectively. Further, the IC50 in the experiment with DU-145 was 25.3 µM; in the experiment with HCT-15, 1.17 µM; in the experiment on K562 it was 17.9 µM; in the experiment with HeLa, 28.7 µM; with MCF7, 5.34 µM. Besides, the inhibition result in [2] is “inactive”.
With `Clc1cccc(-c2cc(-c3ccoc3)cc(-c3ccc(Cl)s3)n2)c1`, the figures for the inhibition in experiment [1], in experiment [3] and in [4] were 2.1%, 54% and 50.6%, respectively. Also, the half-maximal inhibitory concentration (IC50) in the experiment on DU-145 turned out to be 23 µM; in the experiment with HCT-15 it was 0.95 µM; in the experiment with K562, 22.1 µM; in the experiment on HeLa, 23.7 µM; in the experiment with MCF7 it was 2.92 µM. The inhibition entry in [2] was “inactive”.
Take `Clc1cccc(-c2cc(-c3ccc(Cl)o3)cc(-c3ccc(Cl)s3)n2)c1`: the values for the inhibition in experiment [1], in experiment [3] and in experiment [4] were 13.3%, 53.8% and 40.7%, respectively. Also, the IC50 is 21.6 µM in the experiment with DU-145; above 50 µM in the experiment on HCT-15; 19.6 µM in the experiment with K562; 25.2 µM with HeLa; 15.1 µM with MCF7. The inhibition entry in [2] was “inactive”.
Turning to `Clc1ccc(-c2cc(-c3ccoc3)cc(-c3ccccc3Cl)n2)s1`, the inhibition in experiment [1] came out at 0%; in experiment [3], 49.5%; in experiment [4], 37.6%. The IC50 came out at 16.4 µM with DU-145; 1.1 µM in the experiment with HCT-15; 15.8 µM with K562; 19 µM in the experiment with HeLa; 7.36 µM with MCF7. Also, the inhibition result in experiment [2] is “inactive”.
Consider `Cc1ccc(-c2cc(-c3ccoc3)cc(-c3ccc(Cl)s3)n2)o1`, for which the inhibition in experiment [1] is 13.2%; in experiment [3] it was 60.5%; in [4], 54%. Moreover, the half-inhibitory concentration (IC50) amounted to 33.4 µM with DU-145; 0.79 µM in the experiment on HCT-15; 12.7 µM in the experiment with K562; 26.5 µM with HeLa; 1.9 µM in the experiment on MCF7. In addition, the inhibition result in [2] is “inactive”.
As to `Cc1ccc(-c2cc(-c3ccc(Cl)o3)cc(-c3ccc(Cl)s3)n2)cc1`, the inhibition in experiment [1] came to 14.2%; in [3], 58.6%; in experiment [4], 41.1%. Also, the IC50 in the experiment with DU-145 is above 50 µM; in the experiment with HCT-15 it was above 50 µM; in the experiment with K562, 21.4 µM; in the experiment on HeLa, above 50 µM; with MCF7, 3.04 µM. Further, the inhibition entry in experiment [2] was “inactive”.

Source of the values: ChEMBL document CHEMBL1157684, “2-Thienyl-4-furyl-6-aryl pyridine derivatives: synthesis, topoisomerase I and II inhibitory activity, cytotoxicity, and structure-activity relationship study” (Bioorg Med Chem, 2010).
